PMC7781011 (Journal of Inflammation Research, 2020)
Changes are numbered by the printed parent chain.

Key:
[1] = system: LTB4 production in LPS-stimulated macrophages of humans, mice, and rats; assay: LTB4 production in LPS-stimulated macrophages, range over species; assay type: cell-based; conditions: Macrophage, read-out: IC50 range LTB4 production
In short: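 Human macrophages derived from THP-1 monocytes with PMA. Rat/mouse peritoneal macrophages collected by lavage with ice-cold DMEM, selected by glass adherence (1 h, 37°C), Trypan-blue checked. Cells in DMEM+10% FBS at 10,000 (96-well) or 40,000 (24-well) per well, given non-toxic compound doses, then LPS 10 µg/mL for 24 h. PGE2, PGI2 and LTB4 measured in supernatant. IC50 by four-parameter nonlinear regression.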

rat mPGES-1 = target: T1, rat mPGES-1 (Rattus norvegicus, UniProt Q9JHF3); assay: Cell-free mPGES-1 assay; assay type: biochemical; conditions: IC50 mPGES-1, cell-free
T1 sequence (Q9JHF3 1-153): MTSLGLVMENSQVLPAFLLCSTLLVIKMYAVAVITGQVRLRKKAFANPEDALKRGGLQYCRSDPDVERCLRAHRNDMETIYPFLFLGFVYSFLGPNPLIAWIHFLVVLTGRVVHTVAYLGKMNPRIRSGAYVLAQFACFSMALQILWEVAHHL

human COX-1 = human COX-1 (Homo sapiens, UniProt P23219); assay: Cell-free fluorometric COX-1 assay; assay type: biochemical
Sequence of human COX-1 (P23219 24-599): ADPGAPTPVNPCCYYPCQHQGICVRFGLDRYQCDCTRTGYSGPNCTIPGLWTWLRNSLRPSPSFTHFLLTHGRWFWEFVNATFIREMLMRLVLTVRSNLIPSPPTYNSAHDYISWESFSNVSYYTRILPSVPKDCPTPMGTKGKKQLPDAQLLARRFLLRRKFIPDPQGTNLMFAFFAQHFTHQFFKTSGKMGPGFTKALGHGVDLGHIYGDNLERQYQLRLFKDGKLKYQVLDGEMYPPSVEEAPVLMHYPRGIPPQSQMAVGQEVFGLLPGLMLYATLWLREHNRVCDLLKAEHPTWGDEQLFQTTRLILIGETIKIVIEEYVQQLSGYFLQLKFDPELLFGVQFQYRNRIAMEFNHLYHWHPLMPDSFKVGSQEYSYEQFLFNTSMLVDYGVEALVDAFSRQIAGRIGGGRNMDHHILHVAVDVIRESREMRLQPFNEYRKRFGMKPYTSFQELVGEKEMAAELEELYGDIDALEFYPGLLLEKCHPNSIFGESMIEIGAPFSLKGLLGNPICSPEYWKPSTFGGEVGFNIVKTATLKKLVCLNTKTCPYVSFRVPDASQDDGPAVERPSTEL

mouse COX-2 = target: T2, mouse COX-2 (Mus musculus, UniProt Q05769); assay: Cell-free fluorometric COX-2 assay; assay type: biochemical
T2 sequence (Q05769 18-604): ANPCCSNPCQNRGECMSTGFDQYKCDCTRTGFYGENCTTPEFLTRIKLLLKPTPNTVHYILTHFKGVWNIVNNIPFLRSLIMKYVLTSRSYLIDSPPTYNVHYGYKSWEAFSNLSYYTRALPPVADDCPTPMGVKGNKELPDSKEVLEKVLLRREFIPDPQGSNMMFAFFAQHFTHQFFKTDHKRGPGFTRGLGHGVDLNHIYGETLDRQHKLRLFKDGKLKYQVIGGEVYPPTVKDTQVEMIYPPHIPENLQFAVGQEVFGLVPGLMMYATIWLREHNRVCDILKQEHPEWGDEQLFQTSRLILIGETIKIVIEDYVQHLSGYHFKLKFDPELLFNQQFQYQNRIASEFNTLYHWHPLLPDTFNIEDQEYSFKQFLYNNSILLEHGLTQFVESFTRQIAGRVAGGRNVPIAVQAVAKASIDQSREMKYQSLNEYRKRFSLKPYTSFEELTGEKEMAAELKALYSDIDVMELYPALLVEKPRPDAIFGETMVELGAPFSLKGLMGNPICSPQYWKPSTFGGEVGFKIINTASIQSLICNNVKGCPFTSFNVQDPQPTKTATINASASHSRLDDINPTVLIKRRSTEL

mouse mPGES-1 = target: T3, mouse mPGES-1 (Mus musculus, UniProt Q9JM51); assay: Cell-free mPGES-1 assay; assay type: biochemical
T3 sequence (Q9JM51 1-153): T1 sequence (Q9JHF3 1-153) with T2P, L4P, N10S, S11G, V38M, C60Y, M122L, I126L, A137S
In short: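 Enzyme in 15 mM Tris-HCl pH 7.4 with 1 mM GSH, preincubated 20 min with compound (0.1–100 µM); plate held 15 min at 20°C. PGH2 (final 2.8 µM) added, 45 s at room temperature, then stopped with SnCl2 in 1N HCl. PGE2 by ELISA, in triplicate, % inhibition versus untreated. Human enzyme from E. coli or commercial; mouse enzyme from vas deferens/seminal vesicles. IC50 by four-parameter nonlinear regression.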

rat COX-2 = target: T4, rat COX-2 (Rattus norvegicus, UniProt P35355); assay: Cell-free fluorometric COX-2 assay; assay type: biochemical
T4 sequence (P35355 18-604): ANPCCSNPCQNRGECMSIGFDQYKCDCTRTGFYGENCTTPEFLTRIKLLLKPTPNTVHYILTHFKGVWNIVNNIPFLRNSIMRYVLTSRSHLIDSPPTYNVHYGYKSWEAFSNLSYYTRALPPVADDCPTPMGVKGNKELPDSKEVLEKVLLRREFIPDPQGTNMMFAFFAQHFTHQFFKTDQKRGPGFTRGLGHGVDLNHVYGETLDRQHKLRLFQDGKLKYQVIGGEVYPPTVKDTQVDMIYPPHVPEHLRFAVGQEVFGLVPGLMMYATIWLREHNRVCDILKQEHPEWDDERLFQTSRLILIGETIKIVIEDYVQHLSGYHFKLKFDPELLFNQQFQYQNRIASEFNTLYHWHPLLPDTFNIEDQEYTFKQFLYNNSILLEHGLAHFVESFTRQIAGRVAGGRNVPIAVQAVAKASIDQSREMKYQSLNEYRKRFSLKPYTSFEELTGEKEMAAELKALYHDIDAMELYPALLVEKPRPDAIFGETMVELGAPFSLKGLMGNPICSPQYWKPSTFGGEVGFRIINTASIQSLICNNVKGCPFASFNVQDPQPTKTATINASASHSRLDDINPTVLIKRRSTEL

rat COX-1 = target: T5, rat COX-1 (Rattus norvegicus, UniProt Q63921); assay: Cell-free fluorometric COX-1 assay; assay type: biochemical
T5 sequence (Q63921 27-602): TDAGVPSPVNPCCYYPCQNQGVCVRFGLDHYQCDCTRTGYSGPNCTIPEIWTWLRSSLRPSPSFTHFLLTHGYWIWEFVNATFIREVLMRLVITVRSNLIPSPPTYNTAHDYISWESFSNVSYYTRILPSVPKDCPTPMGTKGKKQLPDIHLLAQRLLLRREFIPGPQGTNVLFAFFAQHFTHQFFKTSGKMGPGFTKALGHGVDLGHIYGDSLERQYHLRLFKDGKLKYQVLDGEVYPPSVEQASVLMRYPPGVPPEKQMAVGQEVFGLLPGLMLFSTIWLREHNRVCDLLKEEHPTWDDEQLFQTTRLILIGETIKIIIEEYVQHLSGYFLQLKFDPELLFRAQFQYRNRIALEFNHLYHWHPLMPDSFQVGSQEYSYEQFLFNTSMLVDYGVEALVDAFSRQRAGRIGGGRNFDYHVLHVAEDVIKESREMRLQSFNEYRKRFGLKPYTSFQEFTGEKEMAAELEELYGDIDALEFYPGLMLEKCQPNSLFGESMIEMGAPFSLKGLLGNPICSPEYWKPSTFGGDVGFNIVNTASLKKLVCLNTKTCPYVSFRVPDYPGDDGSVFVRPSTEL

[2] = cell-free, rat, up to the tested range of 1 mM

Compound | IC50 [1] | IC50 (rat mPGES-1) | IC50 (human COX-1) | IC50 (mouse COX-2) | IC50 (mouse mPGES-1) | IC50 (rat COX-2) | IC50 (rat COX-1) | inhibition of COX-1 activity (human COX-1; cell-free, human, up to the tested range of 1 mM) | inhibition of COX-2 activity (mouse COX-2; cell-free, mouse, up to the tested range of 1 mM) | inhibition of COX-2 activity (rat COX-2; [2]) | inhibition of COX-1 activity (rat COX-1; [2])
CC1(C)Cc2c(-c3ccccc3)c(-c3ccc(Cl)cc3)c(CC(=O)O)n2C1 [Licofelone, reference compound] | 530 to 1600 nM | 12300 nM | 1650 nM | 2010 nM | > 15000 nM | 3260 nM | 1810 nM |  |  |  | 
CC1(C)Cc2c(-c3ccccc3)c(-c3ccc(Cl)cc3)c(CC(=O)NCC(=O)O)n2C1 [LFA-9, 2-[[2-[2-(4-chlorophenyl)-6,6-dimethyl-1-phenyl-5,7-dihydropyrrolizin-3-yl]acetyl]amino]acetic acid] | 630 to 1240 nM | 1400 nM |  |  | 520 nM |  |  | did not show inhibition | did not show inhibition | did not show inhibition | did not show inhibition
